Experimental findings from ChEMBL document CHEMBL2384914, “Synthetic tactics of new class of 4-aminothieno[2,3-d]pyrimidine-6-carbonitrile derivatives acting as antimicrobial agents” (2013) are described below.

Usually MIC stands for the lowest concentration found to suppress growth.

Assay [1] has as its system Aspergillus clavatus. The assay can be described thus: Antifungal activity against Aspergillus clavatus MTCC 1323 assessed as growth inhibition by broth microdilution method. Format: functional. A general note: Dilution methods test growth across graded concentrations, often in twofold steps.
Assay [2] deals with Aspergillus niger. Nature of the assay: Antifungal activity against Aspergillus niger MTCC 282 assessed as growth inhibition by broth microdilution method. Format: functional. The method in brief:
(§1)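 Fungal MTCC cultures were tested by broth microdilution with DMSO-diluted drug in serial dilutions, as a primary screen followed by a second dilution set for actives. MIC was the lowest concentration inhibiting growth. Each experiment was run three times and the MICs averaged.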

The test system of assay [3] is Candida albicans. Nature of the assay: Antifungal activity against Candida albicans MTCC 227 assessed as growth inhibition by broth microdilution method. Format: functional. The method in brief: as §1
In assay [4] the test system is Streptococcus pyogenes. Nature of the assay: Antibacterial activity against Streptococcus pyogenes MTCC 442 assessed as growth inhibition by broth microdilution method. Format: functional.
Assay [5] concerns Staphylococcus aureus. The assay can be described thus: Antibacterial activity against Staphylococcus aureus MTCC 96 assessed as growth inhibition by broth microdilution method. Format: functional.
Assay [6] has as its system Pseudomonas aeruginosa. Nature of the assay: Antibacterial activity against Pseudomonas aeruginosa MTCC 441 assessed as growth inhibition by broth microdilution method. Format: functional.
Assay [7] relates to Escherichia coli. Nature of the assay: Antibacterial activity against Escherichia coli MTCC 443 assessed as growth inhibition by broth microdilution method. Format: functional.
Assay [8] relates to Aspergillus clavatus. As to conditions: MTCC 1323.

`Cc1cccc(Nc2ncnc3sc(C#N)c(-c4ccc(Cl)cc4)c23)c1`: the MIC in assay [1] is greater than 1000 µg/mL; in assay [2] it was greater than 1000 µg/mL; in assay [3] it was greater than 1000 µg/mL; in assay [4], 250 µg/mL; in assay [5] it was 250 µg/mL; in assay [6] it was 200 µg/mL. The MIC in assay [7] is 250 µg/mL.

On to `N#Cc1sc2ncnc(Nc3ccccc3Cl)c2c1-c1ccc(Cl)cc1`, for which the MIC in assay [1] was greater than 1000 µg/mL; in assay [2] it was greater than 1000 µg/mL; in assay [3], 500 µg/mL; in assay [4], 100 µg/mL; in assay [5], 200 µg/mL; in assay [6], 62.5 µg/mL. Besides, the MIC in assay [7] amounted to 125 µg/mL.

On to `CCOC(=O)N1CCN(c2ncnc3sc(C#N)c(-c4ccc(Cl)cc4)c23)CC1`, for which the MIC was 1000 µg/mL in assay [1]; 1000 µg/mL in assay [2]; greater than 1000 µg/mL in assay [3]; 250 µg/mL in assay [4]; 250 µg/mL in assay [5]; 100 µg/mL in assay [6]. Further, the MIC in assay [7] stood at 62.5 µg/mL.

With `N#Cc1sc2nc[nH]c(=O)c2c1-c1ccc(Cl)cc1`, the MIC was greater than 1000 µg/mL in assay [1]; greater than 1000 µg/mL in assay [2]; 500 µg/mL in assay [3]; 250 µg/mL in assay [4]; 200 µg/mL in assay [5]; 62.5 µg/mL in assay [6]. Further, the MIC in assay [7] was 100 µg/mL.

Consider `NC(=O)c1sc2nc[nH]c(=O)c2c1-c1ccc(Cl)cc1`, for which the minimal inhibitory concentration (MIC) in assay [1] is 500 µg/mL; in assay [2], 250 µg/mL; in assay [3], greater than 1000 µg/mL; in assay [4] it was 200 µg/mL; in assay [5], 200 µg/mL; in assay [6] it was 200 µg/mL. In addition, the MIC in assay [7] turned out to be 125 µg/mL.

Regarding `N#Cc1sc2ncnc(N3CCOCC3)c2c1-c1ccc(Cl)cc1`, the MIC in assay [1] is greater than 1000 µg/mL; in assay [2], greater than 1000 µg/mL; in assay [3], 1000 µg/mL; in assay [4], 250 µg/mL; in assay [5] it was 250 µg/mL; in assay [6], 200 µg/mL. In assay [7], the MIC was determined as 125 µg/mL.

On to `Cc1ccccc1Nc1ncnc2sc(C#N)c(-c3ccc(Cl)cc3)c12`, for which the MIC in assay [1] is greater than 1000 µg/mL; in assay [2], greater than 1000 µg/mL; in assay [3], greater than 1000 µg/mL; in assay [4] it was 125 µg/mL; in assay [5], 250 µg/mL; in assay [6], 200 µg/mL. The MIC in assay [7] was found to be 200 µg/mL.

Take GENTAMICIN: the MIC in assay [4] was 0.5 µg/mL; in assay [5], 0.25 µg/mL; in assay [6], 1 µg/mL; in assay [7], 0.05 µg/mL.

For the compound `CC1(C)S[C@@H]2[C@H](NC(=O)[C@H](N)c3ccccc3)C(=O)N2[C@H]1C(=O)O` [AMPICILLIN], the MIC is 100 µg/mL in assay [4], 250 µg/mL in assay [5] and 100 µg/mL in assay [7].

As for `CCN(CC)c1ncnc2sc(C#N)c(-c3ccc(Cl)cc3)c12`, the MIC in assay [1] was greater than 1000 µg/mL; in assay [2], greater than 1000 µg/mL; in assay [3] it was 1000 µg/mL; in assay [4], 200 µg/mL; in assay [5], 200 µg/mL; in assay [6] it was 250 µg/mL. Moreover, the minimum inhibitory concentration (MIC) in assay [7] was 200 µg/mL.

Regarding NYSTATIN, the MIC in assay [2], in assay [3] and in assay [8] was 100 µg/mL each time.

Take `N#Cc1sc2ncnc(N3CCN(c4nsc5ccccc45)CC3)c2c1-c1ccc(Cl)cc1`: the MIC was greater than 1000 µg/mL in assay [1]; greater than 1000 µg/mL in assay [2]; 500 µg/mL in assay [3]; 200 µg/mL in assay [4]; 200 µg/mL in assay [5]; 250 µg/mL in assay [6]. Moreover, the MIC in assay [7] was determined as 100 µg/mL.

`N#Cc1sc2ncnc(Cl)c2c1-c1ccc(Cl)cc1`: the minimal inhibitory concentration (MIC) was found to be 1000 µg/mL in assay [1]; 1000 µg/mL in assay [2]; 1000 µg/mL in assay [3]; 250 µg/mL in assay [4]; 100 µg/mL in assay [5]; 250 µg/mL in assay [6]. Further, the minimal inhibitory concentration (MIC) in assay [7] worked out at 200 µg/mL.

As for `N#Cc1sc2ncnc(N3CCN(C(=O)C4COc5ccccc5O4)CC3)c2c1-c1ccc(Cl)cc1` (stereo not drawn), the MIC is 1000 µg/mL in assay [1]; 1000 µg/mL in assay [2]; 250 µg/mL in assay [3]; 125 µg/mL in assay [4]; 100 µg/mL in assay [5]; 250 µg/mL in assay [6]. The MIC in assay [7] worked out at 100 µg/mL.

Consider `N#Cc1sc2ncnc(N3CCN(c4cccc(Cl)c4Cl)CC3)c2c1-c1ccc(Cl)cc1`, for which the MIC is 1000 µg/mL in assay [1]; 500 µg/mL in assay [2]; 1000 µg/mL in assay [3]; 250 µg/mL in assay [4]; 250 µg/mL in assay [5]; 100 µg/mL in assay [6]. The minimal inhibitory concentration (MIC) in assay [7] amounted to 200 µg/mL.

Take `N#Cc1sc2ncnc(Nc3cccc(Cl)c3)c2c1-c1ccc(Cl)cc1`: the minimum inhibitory concentration (MIC) in assay [1] is 500 µg/mL; in assay [2], 500 µg/mL; in assay [3], greater than 1000 µg/mL; in assay [4], 250 µg/mL; in assay [5], 200 µg/mL; in assay [6], 100 µg/mL. The MIC in assay [7] came to 100 µg/mL.

For the compound `N#Cc1sc2ncnc(N3CCNCC3)c2c1-c1ccc(Cl)cc1`, the MIC in assay [1] was greater than 1000 µg/mL; in assay [2], 1000 µg/mL; in assay [3] it was 1000 µg/mL; in assay [4], 100 µg/mL; in assay [5], 62.5 µg/mL; in assay [6], 250 µg/mL. Moreover, the MIC in assay [7] is 125 µg/mL.

Turning to `O=C(O)c1cn(C2CC2)c2cc(N3CCNCC3)c(F)cc2c1=O` [CIPROFLOXACIN], the minimal inhibitory concentration (MIC) was 50 µg/mL in assay [4], 50 µg/mL in assay [5] and 25 µg/mL in assay [7].

On to `O=C(N[C@H](CO)[C@H](O)c1ccc([N+](=O)[O-])cc1)C(Cl)Cl` [CHLORAMPHENICOL], for which the MIC in assay [4], in assay [5], in assay [6] and in assay [7] was 50 µg/mL each time.

For the compound `NC(=O)c1sc(N)c(C(N)=O)c1-c1ccc(Cl)cc1`, the MIC in assay [1] is greater than 1000 µg/mL; in assay [2], greater than 1000 µg/mL; in assay [3], 500 µg/mL; in assay [4], 200 µg/mL; in assay [5] it was 250 µg/mL; in assay [6], 250 µg/mL. Moreover, in assay [7], the minimum inhibitory concentration (MIC) amounted to 200 µg/mL.

`COC1=CC(=O)C[C@@H](C)[C@]12Oc1c(Cl)c(OC)cc(OC)c1C2=O` [GRISEOFULVIN]: the MIC in assay [1] came out at 100 µg/mL; in assay [2], 100 µg/mL; in assay [3], 500 µg/mL.

On to `CCn1cc(C(=O)O)c(=O)c2cc(F)c(N3CCNCC3)cc21` [NORFLOXACIN], for which the MIC in assay [4], in assay [5], in assay [6] and in assay [7] was 10 µg/mL each time.

As to `N#Cc1sc2ncnc(N3CCCCC3)c2c1-c1ccc(Cl)cc1`, the MIC in assay [1] is greater than 1000 µg/mL; in assay [2], greater than 1000 µg/mL; in assay [3] it was 250 µg/mL; in assay [4] it was 200 µg/mL; in assay [5], 125 µg/mL; in assay [6], 250 µg/mL. Besides, in assay [7], the MIC is 250 µg/mL.

Consider `N#Cc1sc2ncnc(NCc3ccccc3)c2c1-c1ccc(Cl)cc1`, for which the MIC in assay [1] came to 1000 µg/mL; in assay [2], 1000 µg/mL; in assay [3], 1000 µg/mL; in assay [4], 125 µg/mL; in assay [5] it was 100 µg/mL; in assay [6], 250 µg/mL. In assay [7], the MIC worked out at 250 µg/mL.
